In ChEMBL document CHEMBL1143706, “Design, synthesis, and biological evaluation of novel bifunctional C-terminal-modified peptides for delta/mu opioid receptor agonists and neurokinin-1 receptor antagonists” (J Med Chem, 2007):
Square brackets hold non-standard residues; d marks the D form. Peptide text beside a SMILES is read from it. * marks the point of attachment. OBzl(3,5-(CF3)2) = FC(F)(F)c1cc(CO*)cc(C(F)(F)F)c1

What was measured:
Mu-type opioid receptor [1] = molecular target: Mu-type opioid receptor (Cavia porcellus, UniProt P97266); test: Agonist activity at mu opioid receptor in Hartley guinea pig ileum assessed as inhibition of electrically-stimulated muscle contraction; assay type: functional, tissue-based
In short: (§1)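 Isolated tissues, electrically stimulated at supramaximal voltage: guinea pig (male Hartley) ileum LMMP (1 g tension, Krebs, 0.1 Hz, 0.4 ms) and male ICR mouse vas deferens (0.5 g, Mg-free Krebs, 0.1 Hz, 2.0 ms), both at 37 °C.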

[2] = molecular target: Substance-P receptor (Cavia porcellus) (UniProt P30547); test: Antagonist activity at NK1 receptor in Hartley guinea pig isolated ileum assessed as inhibition of substance P-induced muscle contraction; assay type: functional, tissue-based
In short: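 Guinea pig ileum LMMP (male Hartley), 1 g tension, in oxygenated Krebs at 37 °C, with 1 μM naloxone present. Substance P dose–response curves were run with and without peptide. Responses were expressed as % of the maximal peak of the control substance P curve, and Ke was derived from these curves.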

[3] = molecular target: T1, Delta-type opioid receptor (Homo sapiens, UniProt P41143); test: Agonist activity at human delta opioid receptor expressed in HN9.10 cells assessed by [35S]GTP-gamma-S binding assay relative to control; assay type: functional, cell-based
In short: (§2)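 Membranes (10 μg) from transfected cells stably expressing hDOR or rMOR, in 1 mL of 50 mM HEPES pH 7.4 with 1 mM EDTA, 5 mM MgCl2, 30 μM GDP, 1 mM DTT, 100 mM NaCl, 0.1 mM PMSF, 0.1% BSA and 0.1 nM [35S]GTPγS. Peptide added at various concentrations in duplicate, 90 min at 30 °C, then filtration. Nonspecific binding defined with 10 μM GTPγS. Stimulation taken as % over basal; EC50 and Emax by nonlinear regression from two independent experiments.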

[4] = molecular target: T1, Delta-type opioid receptor; test: Agonist activity at human delta opioid receptor expressed in HN9.10 cells assessed by [35S]GTP-gamma-S binding assay; assay type: functional, cell-based; in short: as §2
[5] = molecular target: Substance-P receptor (Cavia porcellus) (UniProt P30547); test: Agonist activity at NK1 receptor in Hartley guinea pig isolated ileum assessed as muscle contraction relative to KCl; assay type: functional, tissue-based; design: concentration or dose not given beside the values
In short: (§3)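 Guinea pig ileum LMMP (male Hartley) in oxygenated Krebs at 37 °C, 1 g tension, exposed to peptide at the tested antagonist concentration. Any contraction was expressed relative to the initial KCl-induced contraction of the same tissue. Testing stopped at […].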

[6] = molecular target: Mu-type opioid receptor (Rattus norvegicus) (UniProt P33535); test: Agonist activity at rat mu opioid receptor expressed in HN9.10 cells assessed by [35S]GTP-gamma-S binding assay relative to control; assay type: functional, cell-based; in short: as §2
[7] = Ratio of EC50 for rat mu opioid receptor to EC50 for human delta opioid receptor by [35S]GTPgammaS binding assay; assay type: functional; in short: as §2
Mu-type opioid receptor [8] = molecular target: T2, Mu-type opioid receptor (Rattus norvegicus, UniProt P33535); test: Agonist activity at rat mu opioid receptor expressed in HN9.10 cells assessed by [35S]GTP-gamma-S binding assay; assay type: functional, cell-based; in short: as §2
[9] = molecular target: Mu-type opioid receptor (Cavia porcellus) (UniProt P97266); test: Agonist activity at mu opioid receptor in Hartley guinea pig isolated ileum assessed as muscle contraction at 1 uM relative to KCl; assay type: functional, tissue-based; in short: as §3
[10] = Ratio of IC50 for mu opioid receptor in GPI assay to IC50 for delta opioid receptor in MVD assay; assay type: functional; in short: as §1
[11] = Ratio of Ki for rat mu opioid receptor to Ki for human delta opioid receptor
In short: (§4)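 Competition binding on crude membranes (50 μg) from cells stably expressing rMOR ([3H]DAMGO, 1.0 nM) or hDOR ([3H]DPDPE, 1.0 nM). Buffer was 50 mM Tris pH 7.4 with peptidase/protease inhibitors and 1 mg/mL BSA. Ten peptide concentrations were run in duplicate for 3 h at 25 °C, with 10 μM naloxone for nonspecific binding. Separation by filtration and scintillation counting; IC50 by nonlinear regression from two experiments; Ki by Cheng–Prusoff.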

Mu-type opioid receptor [12] = molecular target: T2, Mu-type opioid receptor; test: Displacement of [3H]DAMGO from rat mu opioid receptor expressed in HN9.10 cells; assay type: cell-based; in short: as §4
[13] = molecular target: T1, Delta-type opioid receptor; test: Displacement of [3H]DPDPE from human delta opioid receptor expressed in HN9.10 cells; assay type: cell-based

Sequence of Substance-P receptor (Cavia porcellus) (P30547 whole entry): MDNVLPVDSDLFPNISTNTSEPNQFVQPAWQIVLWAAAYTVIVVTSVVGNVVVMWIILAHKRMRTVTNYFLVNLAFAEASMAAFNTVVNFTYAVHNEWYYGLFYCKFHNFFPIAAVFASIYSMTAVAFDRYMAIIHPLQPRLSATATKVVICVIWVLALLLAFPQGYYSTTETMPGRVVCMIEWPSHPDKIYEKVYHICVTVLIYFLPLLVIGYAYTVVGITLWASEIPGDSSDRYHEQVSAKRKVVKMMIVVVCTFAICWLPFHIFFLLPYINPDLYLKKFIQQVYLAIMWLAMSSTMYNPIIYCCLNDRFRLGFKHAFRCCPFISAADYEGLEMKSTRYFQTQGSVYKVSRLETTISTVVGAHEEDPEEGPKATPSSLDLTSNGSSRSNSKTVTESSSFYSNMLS
Sequence of Mu-type opioid receptor (Cavia porcellus, UniProt P97266) (P97266 whole entry): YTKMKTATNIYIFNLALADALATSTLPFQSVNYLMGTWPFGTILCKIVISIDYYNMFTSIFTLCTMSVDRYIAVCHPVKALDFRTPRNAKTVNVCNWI
Sequence of Mu-type opioid receptor (Cavia porcellus) (P97266 whole entry): as above
T1 sequence (P41143 whole entry): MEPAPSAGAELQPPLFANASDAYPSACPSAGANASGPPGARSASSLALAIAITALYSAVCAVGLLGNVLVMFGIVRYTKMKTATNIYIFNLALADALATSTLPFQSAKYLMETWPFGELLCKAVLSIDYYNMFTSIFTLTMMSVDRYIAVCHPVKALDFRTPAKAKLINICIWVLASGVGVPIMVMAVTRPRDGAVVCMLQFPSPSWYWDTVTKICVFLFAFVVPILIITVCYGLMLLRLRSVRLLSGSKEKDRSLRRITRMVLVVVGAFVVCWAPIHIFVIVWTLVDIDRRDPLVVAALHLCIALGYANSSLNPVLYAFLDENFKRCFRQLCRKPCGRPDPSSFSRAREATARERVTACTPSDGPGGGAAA
T2 sequence (P33535 whole entry): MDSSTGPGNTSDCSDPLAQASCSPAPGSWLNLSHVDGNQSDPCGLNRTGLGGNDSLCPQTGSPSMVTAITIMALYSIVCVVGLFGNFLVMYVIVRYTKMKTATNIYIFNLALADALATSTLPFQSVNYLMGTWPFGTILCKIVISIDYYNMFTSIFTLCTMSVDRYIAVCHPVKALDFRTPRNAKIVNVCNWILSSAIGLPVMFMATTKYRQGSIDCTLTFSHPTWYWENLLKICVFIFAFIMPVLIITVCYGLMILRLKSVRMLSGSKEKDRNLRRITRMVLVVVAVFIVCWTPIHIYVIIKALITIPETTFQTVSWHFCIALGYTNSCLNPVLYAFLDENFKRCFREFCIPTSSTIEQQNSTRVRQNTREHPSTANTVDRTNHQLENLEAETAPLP
Sequence of Mu-type opioid receptor (Rattus norvegicus) (P33535 whole entry): as above

Question: For `CC(C)C[C@@H](NC(=O)[C@H](Cc1ccccc1)NC(=O)CNC(=O)[C@@H](C)NC(=O)[C@@H](N)Cc1ccc(O)cc1)C(=O)O` [DADLE], which IC50 (Mu-type opioid receptor [1]) is on record?
Answer: 24 nM

Question: Which IC50 (Mu-type opioid receptor [1]) does the source give for `CC(C)C[C@H](NC(=O)[C@@H]1CCCN1C(=O)[C@H](CC[S+](C)[O-])NC(=O)[C@H](Cc1ccccc1)NC(=O)CNC(=O)[C@@H](C)NC(=O)[C@@H](N)Cc1ccc(O)cc1)C(=O)N[C@@H](Cc1c[nH]c2ccccc12)C(=O)OCc1cc(C(F)(F)F)cc(C(F)(F)F)c1` (some centres undefined) here?
Answer: 150 nM

Question: What about the Ke [2] of the same compound?
Answer: 7.8 nM

Question: And the Emax [3]?
Answer: 52%

Question: For `CSCC[C@H](NC(=O)[C@H](Cc1ccccc1)NC(=O)CNC(=O)[C@@H](C)NC(=O)[C@@H](N)Cc1ccc(O)cc1)C(=O)N1CCC[C@H]1C(=O)N[C@@H](CC(C)C)C(=O)N[C@@H](Cc1c[nH]c2ccccc12)C(=O)OCc1cc(C(F)(F)F)cc(C(F)(F)F)c1`, which EC50 [4] is on record?
Answer: 2.9 nM

Question: And the IC50 (Mu-type opioid receptor [1])?
Answer: 360 nM

Question: And the Ke [2]?
Answer: 25 nM

Question: And the Emax [3]?
Answer: 45%

Question: What about the Activity [5] of the same compound?
Answer: 0%

Question: And the Emax [6]?
Answer: 42%

Question: Which results are given for `CCCC[C@H](NC(=O)[C@H](Cc1ccccc1)NC(=O)CNC(=O)[C@@H](C)NC(=O)[C@@H](N)Cc1ccc(O)cc1)C(=O)N1CCC[C@H]1C(=O)N[C@@H](CC(C)C)C(=O)N[C@@H](Cc1c[nH]c2ccccc12)C(=O)OCc1cc(C(F)(F)F)cc(C(F)(F)F)c1`?
Answer: EC50 [4]: 4 nM; IC50 (Mu-type opioid receptor [1]): 370 nM; Ke [2]: 7.9 nM; Emax [3]: 130%; Activity [5]: 0%

Question: Which Ke [2] does the source give for `CC(=O)N[C@@H](Cc1c[nH]c2ccccc12)C(=O)OCc1cc(C(F)(F)F)cc(C(F)(F)F)c1` here?
Answer: 250 nM

Question: Which EC50 [4] does the source give for `CC(C)C[C@H](NC(=O)[C@@H]1CCCN1C(=O)[C@@H](Cc1ccccc1)NC(=O)[C@H](Cc1ccccc1)NC(=O)CNC(=O)[C@@H](C)NC(=O)[C@@H](N)Cc1ccc(O)cc1)C(=O)N[C@@H](Cc1c[nH]c2ccccc12)C(=O)OCc1cc(C(F)(F)F)cc(C(F)(F)F)c1` here?
Answer: 17 nM

Question: And the Ratio EC50 [7]?
Answer: 20

Question: What about the Ke [2] of the same compound?
Answer: 70 nM

Question: And the Emax [3]?
Answer: 23%

Question: And the EC50 (Mu-type opioid receptor [8])?
Answer: 350 nM

Question: And the Activity [9]?
Answer: 9%

Question: And the Activity [5]?
Answer: 0%

Question: What about the Ratio IC50 [10] of the same compound?
Answer: > 2.4

Question: And the Ratio Ki [11]?
Answer: 4.1

Question: What about the Emax [6] of the same compound?
Answer: 24%

Question: For `CC(C)C[C@H](NC(=O)[C@@H]1CCCN1C(=O)CNC(=O)[C@H](Cc1ccccc1)NC(=O)CNC(=O)[C@@H](C)NC(=O)[C@@H](N)Cc1ccc(O)cc1)C(=O)N[C@@H](Cc1c[nH]c2ccccc12)C(=O)OCc1cc(C(F)(F)F)cc(C(F)(F)F)c1` (H-Y[dA]GFGPLW-{OBzl(3,5-(CF3)2)}), which EC50 [4] is on record?
Answer: 50 nM

Question: What about the IC50 (Mu-type opioid receptor [1]) of the same compound?
Answer: 380 nM

Question: What about the Ke [2] of the same compound?
Answer: 5.4 nM

Question: And the Emax [3]?
Answer: 34%

Question: What about the EC50 (Mu-type opioid receptor [8]) of the same compound?
Answer: 42 nM

Question: And the Activity [5]?
Answer: 0%

Question: What about the Emax [6] of the same compound?
Answer: 36%

Question: With `CC(C)C[C@H](NC(=O)[C@@H]1CCCN1C(=O)[C@H](CC(C)C)NC(=O)[C@H](Cc1ccccc1)NC(=O)CNC(=O)[C@@H](C)NC(=O)[C@@H](N)Cc1ccc(O)cc1)C(=O)N[C@@H](Cc1c[nH]c2ccccc12)C(=O)OCc1cc(C(F)(F)F)cc(C(F)(F)F)c1` as the compound, how does the Ratio EC50 [7] read?
Answer: 3.4

Question: What about the IC50 (Mu-type opioid receptor [1]) of the same compound?
Answer: 340 nM

Question: What about the Ke [2] of the same compound?
Answer: 19 nM

Question: And the Emax [3]?
Answer: 43%

Question: What about the EC50 (Mu-type opioid receptor [8]) of the same compound?
Answer: 33 nM

Question: And the Ki (Mu-type opioid receptor [12])?
Answer: 23 nM

Question: And the Activity [5]?
Answer: 0%

Question: And the Ratio IC50 [10]?
Answer: 3.4

Question: And the Ratio Ki [11]?
Answer: 4.7

Question: And the Emax [6]?
Answer: 45%

Question: Which EC50 [4] does the source give for `CC(C)C[C@H](NC(=O)[C@@H]1CCCN1C(=O)[C@H](Cc1ccccc1)NC(=O)[C@H](Cc1ccccc1)NC(=O)CNC(=O)[C@@H](C)NC(=O)[C@@H](N)Cc1ccc(O)cc1)C(=O)N[C@@H](Cc1c[nH]c2ccccc12)C(=O)OCc1cc(C(F)(F)F)cc(C(F)(F)F)c1` here?
Answer: 21 nM

Question: And the Ratio EC50 [7]?
Answer: 2.8

Question: And the Ke [2]?
Answer: 14 nM

Question: What about the Ki [13] of the same compound?
Answer: 15 nM

Question: And the Emax [3]?
Answer: 39%

Question: And the EC50 (Mu-type opioid receptor [8])?
Answer: 59 nM

Question: And the Activity [9]?
Answer: 7%

Question: What about the Activity [5] of the same compound?
Answer: 0%

Question: What about the Ratio IC50 [10] of the same compound?
Answer: > 1

Question: And the Ratio Ki [11]?
Answer: 1.9

Question: What about the Emax [6] of the same compound?
Answer: 36%

Question: What does the source list for `CCCC[C@@H](C(=O)N1CCC[C@H]1C(=O)N[C@@H](CC(C)C)C(=O)N[C@@H](Cc1c[nH]c2ccccc12)C(=O)OCc1cc(C(F)(F)F)cc(C(F)(F)F)c1)N(C)C(=O)[C@H](Cc1ccccc1)NC(=O)CNC(=O)[C@@H](C)NC(=O)[C@@H](N)Cc1ccc(O)cc1`?
Answer: EC50 [4]: 360 nM; Ke [2]: 4.6 nM; Emax [3]: 290%; Activity [9]: 12%; Activity [5]: 2%
